Screens as filed in PubChem.
MT1-MMP act inh – inhibitors of human MT1-MMP activation | P50281 | HT1080 RFP-PRO-GFP cells, GFP/RFP ratio fluorescence, overnight; percent of plate control window, DMSO zero | GFP/RFP ratio change, % at 20 µM | 0.061% of 360,000 active;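 active = GFP/RFP ratio change of at least 30% with cell ATP level not reduced by more than half and red fluorescence within 50% of control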
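system = RFP-PRO-GFP reporter HT1080 cells | dosing = 20 µM single dose, 1% DMSO | timing = overnight cell settling, then overnight compound exposure, 37 °C, 5% CO2 | read-out basis = GFP/RFP fluorescence ratio | controls = DMSO and RFP-L50D-GFP cell wells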
SKN-1 inh – blocks SKN-1 activity in C. elegans; C. elegans VP596 Pgst-4::GFP/RFP ratio, acrylamide-induced, 24 h; 0.49% of 360,000 active; AID 624304; inhibition, % at 21.8 µM;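 active = interference check ratio from 0.5 to 1.5 plus GFP to RFP signal ratio inhibition reaching or exceeding a fixed threshold, cut at about 30% in these data, passing the limit was not always enough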
PABP FP inh – blocks human PABP binding to poly(A) RNA; fluorescence polarization; inhibition, % at 35 µM; 1% of 290,000 active;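 note: calls also rest on retests at 20 µM and on dose response follow-up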
eIF4H FP inh – inhibitors of RNA binding by human eIF4H; Q15056; AID 2012; 0.94% of 290,000 active; eIF4H fluorescence polarization binding assay; inhibition, % at 35 µM;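 note: calls also rest on retests at 20 µM and on dose response follow-up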
PABP1 MLLE inh – blocks PAM2 peptide binding to the PABP1 MLLE domain; P11940; GST-MLLE / FITC-PAM2 fluorescence polarization; inhibition, % at 20 µM; 0.36% of 360,000 active; in the data active = inhibition above about 35%, passing the limit was not always enough;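 note: plate controls were DMSO wells with GST-MLLE for no effect and wells lacking GST-MLLE protein for full effect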
* hit, by the source's call; i = inactive; ? = inconclusive; / = not tested or not shown; + = active, no number. The list is not random: actives were taken first. Their share in the collection is about 1.7%. Unless noted, the rule behind the calls is not given here.

SMILES	MT1-MMP act inh	SKN-1 inh	PABP FP inh	eIF4H FP inh	PABP1 MLLE inh
CC(=O)c1ccc2c(c1)C1C=CCC1C(c1cc3c(cc1Br)OCO3)N2 (stereo not given)	-1	10	/	/	0
CCCOC(=O)c1cc(=O)[nH]c2ccccc12	7	37*	3	6	-4
CC1=NN(c2ccc(C(=O)O)c(N)c2)C(=O)C1	6	6	8	98*	-1
Oc1ccccc1N=Cc1c(O)ccc2ccccc12	2	-3	118*	86	-65
O=c1c(-c2c(O)cc(O)c3c(=O)cc(-c4ccc(O)cc4)oc23)c(-c2ccc(O)cc2)oc2cc(O)cc(O)c12	0	6	65*	95*	-14
O=C1CC(c2ccco2)Sc2nc3ccccc3n21 (stereo not given)	-8	-10	63*	89*	-51
O=C(c1ccc(=O)oc1)N1CCOCC1	1	9	66*	88*	3
Nc1ccc2cccc(O)c2c1	15	5	/	/	-7
CCOC(=O)C1Oc2ccccc2C(c2cccc3ccccc23)=C1C(=O)OC (stereo not given)	-3	18	/	/	-6
COC(=O)CN(c1nc(C)c(Br)c(OC)n1)S(=O)(=O)c1ccccc1	-4	-19	14	2	-30
O=C(O)CSc1c2ccccc2cc2ccccc12	-1	-12	20	-1	38*
CCCCCCCCCC(=O)O	3	1	/	/	-2
Cc1nc2scc(-c3ccccc3)c2c(=O)n1N=C1C=CC(=O)C=C1	/	/	20*	71*	/
CCCCCCn1c(CN2CCN(CCO)CC2)nc2c1c(=O)n(C)c(=O)n2C	-5	0	+	103	-3
Cc1ccc(C(=O)O)cc1NS(=O)(=O)c1ccc2c(c1)oc(=O)n2C	-17	9	33*	77	-2
CCNC(=S)/N=C(/Nc1ccccc1)Nc1nc(C)cc(C)n1	-4	8	19	31	27
COc1cc(NCCCC(C)N)c2ncccc2c1 (stereo not given)	3	61	/	/	100
COc1ccc(Cc2n[nH]c(=S)n2NC(=O)Nc2ccc(Cl)c(Cl)c2)cc1	-1	0	5	-11	-52
O=C1C=C(Nc2ccc(O)cc2)CC(c2ccco2)C1 (stereo not given)	10	17	-4	0	5
Fc1ccc(C2Nc3cccc4cccc(c34)N2)cc1	-3	2	40*	53*	5
CC(C)CC(=O)Nc1cccc(C(C)O)c1 (stereo not given)	/	/	55*	+	/
O=c1c2c3c(sc2[nH]c(=S)n1Cc1ccco1)CCC3	-1	1	58*	81*	5
O=C(c1ccccc1)N1CCN(c2nc3ccc([N+](=O)[O-])cc3s2)CC1	-3	7	-4	7	-5
O=C(CCS(=O)(=O)c1ccc(Br)cc1)NCCC1=CCCCC1	2	2	16	64*	0
C/C(CC(=O)Nc1ccc(OCc2ccccc2)cc1)=N\NC(=O)C(=O)Nc1ccc(C)c(Cl)c1	3	38*	-4	-7	-6
SMILES	MT1-MMP act inh	SKN-1 inh	PABP FP inh	eIF4H FP inh	PABP1 MLLE inh
CC(=O)Nc1ccc(NC(=O)c2cc(-c3cc(F)ccc3OCC3CCCO3)n[nH]2)cc1 (stereo not given)	0	-2	/	/	7
CCOc1ccc(S(=O)(=O)NCc2ccc3c(c2)OCO3)cc1	3	-1	2	3	-19
CCCCCc1c2c(cc(O)c1C(=O)O)OC(=O)c1cc(C(=O)CCCC)c(OC)cc1O2	0	8	/	/	2
O=C(COC(=O)CSc1ccc([N+](=O)[O-])cc1)NCCC1=CCCCC1	0	-2	/	/	33
Cc1nc(C)c(C(=O)Nc2ncc([N+](=O)[O-])s2)o1	-2	-12	8.2*	54	12
O=C(Nc1ccc(Cl)c(Cl)c1)Nc1nnc(-c2ccncc2)s1	-14	11	0.7*	74*	-6
O=C(Nc1nc(-c2ccc(S(=O)(=O)N3CCCC3)cc2)cs1)c1cccs1	-11	38*	-2	-2	1
O=C(/C=C/c1ccco1)NC(=S)Nc1cccc(C(=O)O)c1	-4	18	72*	86*	20
O=C(CSc1ccc(-c2ccco2)nn1)c1ccccc1	2	-2	+	101*	28
CC(C)c1nnc(NC(=O)CS(=O)(=O)Cc2ccccc2)s1	-10	15	-3	-2	41*
Cc1nnc(SCC(=O)NNC(=O)c2ccccc2)n1Cc1ccccc1	0	1	/	/	-6
Cc1ccc(/C=C2\SC(=S)N(CC(=O)Nc3cccnc3)C2=O)cc1	7	1	42	5	2
CCOC(=O)N(C)c1c(CC)nc2c(OCc3cc(Cl)cc(Cl)c3)cccn12	-1	4	/	/	6
COc1ccc(-n2sc3c(c2=S)-c2cc(OC)ccc2NC3(C)C)cc1	2	40*	13	-3	25
COc1ccc(OC)c(S(=O)(=O)N2CCC(C(=O)NCc3ccncc3)CC2)c1	0	-10	-1	3	10
C[C@H](NC(=O)[C@@H]1CCCN1C(=O)OC(C)(C)C)c1ccccc1	2	14	/	/	/
Clc1ccc(OCc2cnc(Cl)s2)cc1	2	61*	-3	-5	1
CS(=O)(=O)N(CC(=O)NC1CCCC1)C1CCCCC1	1	-14	2	1	-2
Cc1ccc(SCCSc2nc(C)cc(=O)[nH]2)cc1	1	14	10	-2	-13
CCCc1cc(=O)oc2cc(OCC(=O)NC(Cc3c[nH]c4ccc(O)cc34)C(=O)O)c(Cl)cc12 (stereo not given)	0	50	20*	52*	-13
CS(=O)(=O)c1ccc(C(=O)N2CCc3ccccc3C2)cc1	2	-13	69	+	0
N#CC1=C(N)SC(N)=C(C#N)C1CCC1CCCCC1	/	/	116*	122	/
O=C(COc1ccccc1)N/N=C/c1ccc([N+](=O)[O-])o1	-2	6	69*	51*	6
O=C(c1ccccc1)N1CCN(C(=O)c2nn3c(C(F)(F)F)cc(-c4ccco4)nc3c2Br)CC1	2	-9	15	69*	-9
COC(=O)c1sc(NC(=O)c2cccc([N+](=O)[O-])c2)c(C(N)=O)c1C	-5	-10	-1	1	32
SMILES	MT1-MMP act inh	SKN-1 inh	PABP FP inh	eIF4H FP inh	PABP1 MLLE inh
Clc1ccc(C(c2nnnn2C2CCCC2)N2CCN(c3nc4ccccc4s3)CC2)cc1 (stereo not given)	-1	16	/	/	-8
COc1ccc(C(=O)Nc2ccc(S(=O)(=O)N3CCCC3)cc2)cc1[N+](=O)[O-]	3	-6	4	2	-10
O=C(NC(=S)Nc1cccc2c(O)cccc12)c1ccco1	-4	14	55*	66*	25
COc1cccc(-c2c(C(=O)N/N=C/c3ccco3)nnn2-c2nonc2N)c1	-2	6	2	-12	5
Cc1ccccc1-n1c(=O)cc(N2CCc3ccccc3C2)[nH]c1=O	-6	-12	93*	79*	22
C=C(C)CN(CC)c1nc(N)c2c(N)nc3c(c2c1C#N)CC(=O)N3C12CC3CC(CC(C3)C1)C2	-24	14	62*	76*	-14
